Compounds with a hit are over-represented: about 2.5% of the library has one in this group of screens.
DSG3 Ab inh: inhibitors of pemphigus antibody binding to human desmoglein-3; binding (percent of control), % at 10 µM; 310,000 tested, 0.48% active; P32926; DSG3-coupled beads, scFv-anti-DSG3-GFP binding, flow cytometry; active compounds read low;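 active = binding more than 3 SD below its plate's average and above zero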;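 also: hits lower antibody fragment binding to DSG3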
TRPC4 act: opens the mouse TRPC4 cation channel. B-score at 10 µM. Q9QUQ5. 310,000 tested, 0.49% active. HEK293 TRPC4beta/mu-opioid, Fluo4 calcium fluorescence; active compounds read high;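 active = B-score above 5 SD of library B-scores, and initial fluorescence ratio not above library mean plus 5 SD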;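 also: positive B-score marks a calcium rise read as TRPC4 activation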
Target sequence (Q9QUQ5 whole entry, looked up): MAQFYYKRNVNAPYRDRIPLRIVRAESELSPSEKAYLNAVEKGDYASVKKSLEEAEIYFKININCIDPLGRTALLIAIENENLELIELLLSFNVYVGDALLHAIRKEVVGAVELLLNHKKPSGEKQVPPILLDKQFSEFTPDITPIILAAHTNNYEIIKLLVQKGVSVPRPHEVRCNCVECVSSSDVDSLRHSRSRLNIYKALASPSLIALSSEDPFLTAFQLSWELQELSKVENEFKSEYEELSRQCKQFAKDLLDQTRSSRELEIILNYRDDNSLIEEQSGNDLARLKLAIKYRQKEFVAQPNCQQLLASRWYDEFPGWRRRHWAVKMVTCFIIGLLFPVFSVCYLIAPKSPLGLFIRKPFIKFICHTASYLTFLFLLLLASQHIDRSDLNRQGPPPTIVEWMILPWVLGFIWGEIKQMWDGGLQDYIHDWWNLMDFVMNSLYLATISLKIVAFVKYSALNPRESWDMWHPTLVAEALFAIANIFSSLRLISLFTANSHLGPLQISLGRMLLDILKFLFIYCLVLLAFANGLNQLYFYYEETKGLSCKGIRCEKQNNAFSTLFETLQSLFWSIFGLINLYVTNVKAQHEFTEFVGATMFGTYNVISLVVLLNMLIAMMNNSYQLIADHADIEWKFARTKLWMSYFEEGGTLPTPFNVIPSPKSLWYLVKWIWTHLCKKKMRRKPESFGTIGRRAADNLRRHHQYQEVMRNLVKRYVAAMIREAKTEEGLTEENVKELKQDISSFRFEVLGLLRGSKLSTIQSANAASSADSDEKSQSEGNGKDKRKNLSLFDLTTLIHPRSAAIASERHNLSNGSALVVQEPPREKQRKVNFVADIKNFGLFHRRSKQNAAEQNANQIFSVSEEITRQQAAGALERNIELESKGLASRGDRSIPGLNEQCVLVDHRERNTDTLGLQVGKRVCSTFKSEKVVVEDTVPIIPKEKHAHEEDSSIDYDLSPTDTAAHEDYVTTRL
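Assay system: HEK293 stable line with TRPC4beta plus mu-opioid receptor; schedule: 45 min room-temperature Fluo4 loading, 110 s read; technique: kinetic Fluo4 calcium fluorescence; evaluation: integrated baseline-normalised fluorescence ratio, converted to per-well B score; controls: buffer (low) and maximal DAMGO (high)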
TRPC4 PAM: TRPC4 (mouse) allosteric potentiation | HEK293 TRPC4beta/mu-opioid, DAMGO EC20, Fluo-4 Ca2+ flux; active compounds read high | B-score at 10 µM | 310,000 tested, 0.42% active | AID 2227;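 active = B-score of calcium response area above 5 SD of library B-scores, with initial fluorescence ratio within 5 SD of library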
TRPC6 inh: inhibitors of mouse TRPC6 channel; HEK293-TRPC6, membrane potential dye, ACh-evoked depolarization; active compounds read low; B-score at 10 µM; 310,000 tested, 1.1% active; AID 2553;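 active = B-score under library mean minus 3 SD, initial fluorescence not abnormally high, positive integrated signal ratio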;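 also: B-score derived from integrated fluorescence ratio over the kinetic read; more negative B-score means stronger inhibition of depolarization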
TRPC4 inh: TRPC4 (mouse) channel inhibition; Q9QUQ5; HEK293 TRPC4beta/mu-opioid, DAMGO-evoked Fluo4 calcium flux; active compounds read low; B-score at 10 µM; 300,000 tested, 0.39% active; AID 2247;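 active = B-score over 3 SD under the library average, no early fluorescence shift, positive overall ratio signal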
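Assay system: HEK293 cells with stable TRPC4beta plus mu-opioid receptor expression. Dosing: single dose. Measured by: Fluo4 Ca2+ flux fluorescence. Also added: DAMGO in two steps, submaximal then maximal. Read-out: B score from integrated Fluo4 fluorescence ratio.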
TRPC6 act: mouse TRPC6 channel activation; Q61143; HEK293-TRPC6 membrane potential dye fluorescence; active compounds read high; B-score at 10 µM; 310,000 tested, 0.13% active; AID 2550;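 active = B-score of the integrated fluorescence ratio above library mean plus 3 SD, and starting fluorescence ratio within library mean plus 5 SD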;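 also: higher score means more depolarization so channel activation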
Of the large screens only hits and unclear results are named; the others gave an inactive call.

CC1CC(C)CN(CCCNC(=O)COc2cc(=O)n(C)c3ccccc23)C1 (configuration not stated)	TRPC4 act 85, TRPC4 PAM 10 (no result: DSG3 Ab inh)
C/C(Cc1ccccc1)=N\NC(=O)CNC(=O)COc1cccc(C)c1	TRPC4 act 80
COc1ccc(N(CC(=O)Nc2ccc(F)c(Cl)c2)S(=O)(=O)c2c(C)noc2C)cc1	DSG3 Ab inh 6.0
Cc1ccc(C(=O)CNc2ccc(C)c(Cl)c2)cc1	DSG3 Ab inh -6.7
Cc1cc(NC(=O)CCCN2C(=O)c3cccc4cccc(c34)C2=O)no1	DSG3 Ab inh 92
Cc1nn(Cc2ccc(F)cc2)c2sc(C(=O)Nc3ccccc3N3CCOCC3)cc12	DSG3 Ab inh 86
FC(F)Oc1ccc(NC(=S)NCc2ccccc2)cc1	none
O=C(Nc1ccccc1)C1=C[C@H](C2CCCCC2)C[C@H](OCc2ccc(CO)cc2)O1	TRPC4 PAM 19
CN1CCN(c2ccc(C(F)(F)F)cc2NC(=O)Nc2ccccc2)CC1	TRPC4 act 105, TRPC4 PAM 17
c1ccc2c(c1)nnn2-c1ncnc2sc3c(c12)CCCC3	TRPC4 inh -6
COc1cc(/C=C2/C(=O)NN(c3cccc(C)c3)C2=O)ccc1OC(=O)c1ccco1	TRPC4 PAM 22
CC(=O)Nc1cccc(CP(=O)(c2ccccc2)c2ccccc2)c1	none
CSc1sc(C(=O)Nc2ccc(F)cc2F)c2c1C=CCC2	none
CC(C)N(CCn1c(SCC(=O)Nc2cccnc2Cl)nc2ccccc2c1=O)C(C)C	none (no result: TRPC4 act, TRPC4 PAM, TRPC6 inh, TRPC4 inh, TRPC6 act)
CCCN1CCN(C(=S)NCc2ccc(Cl)cc2)CC1	TRPC4 PAM 22
CCCOc1ccccc1NS(=O)(=O)c1ccc2[nH]c(=O)[nH]c2c1	none
COc1ccc(S(N)(=O)=O)cc1C(=O)N(C)CC(=O)Nc1ccc(N2CCOCC2)cc1	none
CC(=O)c1ccc(N/N=C(/C(N)=O)C2=NC(C)(C)Cc3ccccc32)cc1	none
CCCC(C(=O)Nc1cccc(S(=O)(=O)N2CCCC2)c1)c1ccccc1 (configuration not stated)	DSG3 Ab inh 8.0
O=C(CCn1c(=O)[nH]c2ccsc2c1=O)N1CCN(c2ccc([N+](=O)[O-])cc2)CC1	none (no result: DSG3 Ab inh)
CCOC(=O)C1(Cc2cccc(OC)c2)CCN(Cc2ccc(OC)c(O)c2)CC1	TRPC4 inh -8
COc1ccc(C2CC(c3ccc(OC)cc3OC(C)=O)=NN2C(=O)c2ccccc2)cc1 (configuration not stated)	TRPC4 PAM 11
Cc1cccc(NC(=O)N2CCN(Cc3ccc4c(c3)OCO4)CC2)c1C	none
Cc1csc2ncnc(NCCc3ccccn3)c12	none
CC(=O)c1ccc(NC(=S)NCc2ccc(Cl)cc2Cl)cc1	none
COc1ccccc1C1=NN(C(=O)c2ccccc2)C(c2ccc(Br)cc2)C1 (configuration not stated)	none
C=C(C(=O)c1ccccc1)C(CC(=O)c1ccccc1)c1ccccc1 (configuration not stated)	none
Cc1cc(=O)n2nc(N3CCC(C(=O)NCc4ccccc4Cl)CC3)sc2n1	none
COc1ccc(/C=N\Nc2ncc(F)c(N3CCOCC3)n2)cc1OC	none (no result: DSG3 Ab inh)
Cc1cccc(-n2c(O)c(C=NC3CCS(=O)(=O)C3)c3ccccc3c2=O)c1C (configuration not stated)	none
CCOc1cccc(-c2c(C(=O)N/N=C/c3ccoc3)nnn2-c2nonc2N)c1	none
O=C(Nc1ccc(Cl)cc1)N1CCC(c2nc(-c3cccs3)no2)CC1	TRPC4 act 137
Cc1nn(-c2cccc(Cl)c2)c2nc(-c3ccco3)cc(C(=O)O)c12	none
O=C(O)c1ccn2c(C(=O)c3ccc(Cl)cc3)c(-c3ccccc3)cc2c1	TRPC4 inh -6
O=C(CNCc1cccc2ccccc12)Nc1ccccc1[N+](=O)[O-]	none (no result: DSG3 Ab inh)
CC(C)CC(NS(=O)(=O)OCC(Cl)(Cl)Cl)c1ccccc1 (configuration not stated)	none (no result: TRPC4 inh)
CCOC(=O)N1CCN(C(=O)CSc2ccc(-c3cccnc3)nn2)CC1	none (no result: DSG3 Ab inh)
O=c1c2ccccc2nc(COc2ccccc2)n1/N=C/c1cc([N+](=O)[O-])ccc1O	TRPC4 PAM 27
CN(C)c1ccc(-c2sc(Nc3ccccc3)n[n+]2-c2ccc(F)cc2)cc1	TRPC4 act 222
O=C(C1CC1)N1CCc2cc(S(=O)(=O)NCCCN3CCCCC3)ccc21	none
COc1cc(OC)cc(C(=O)Nc2cc(-c3cn4cccnc4n3)ccc2C)c1	DSG3 Ab inh -11
CC1CCCN(CCCNC(=O)c2ccc3c(c2)N(Cc2ccccc2F)C(=O)c2ccccc2S3(=O)=O)C1 (configuration not stated)	TRPC4 act 114
Cc1ccc2[nH]c3c(=O)n(N)c(=O)[nH]c3c2c1	none
Cc1cc(NC(=O)C(C)SCC(=O)OCC(=O)N(Cc2ccccc2)C(C)(C)C)no1 (configuration not stated)	none
COc1ccc(S(=O)(=O)Nc2cccc(S(=O)(=O)N3CCCC3)c2)cc1OC	none
CN(C(=O)c1cccc(C#CC(C)(C)O)c1)C1CCCN(Cc2ccccc2F)C1 (configuration not stated)	none
Cc1sc2ncnc(NCC(C)(C)N3CCOCC3)c2c1C	TRPC4 act 162
CCc1ccccc1Nc1nc2ccccc2[nH]1	TRPC4 inh -5
Cc1ccc2c(c1)N(CC(=O)N1CCN(C3CCCCC3)CC1)C(=O)CO2	TRPC4 PAM 10 (no result: DSG3 Ab inh)
Cc1nc(NC(=O)c2ccc(Cl)cc2)nc2cc3c(cc12)OCO3	none
COc1ccc(N(C)S(=O)(=O)c2cccc(C(=O)NCC(c3cccs3)N(C)C)c2)cc1 (configuration not stated)	TRPC4 inh -6
CCCc1ccc(-c2cc(NC(=O)CSc3nnc(N)s3)n(-c3ccccc3)n2)cc1	none
CCn1c(=O)n(CCOC)c(=O)c2c3c(sc21)CCCC3	TRPC4 inh -6

Compound activity (PubChem)
